One experiment has as its system Bovine brain tubulin. Description: In vitro inhibition of tubulin polymerization. The class given is biochemical. The following applies: 10 μM purified tubulin, glutamate buffer, 30 °C. In a few lines:
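Tubulin was purified from bovine brain. Varying test-compound concentrations were preincubated with the tubulin at 30 °C, then cooled to 0 °C. GTP was added, the mixtures were moved to 0 °C cuvettes in a recording spectrophotometer and warmed to 30 °C, and assembly was followed turbidimetrically.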

In experiment [1] the test system is panel of seven human cancer cell lines. Description: Antiproliferative activity across the panel of seven cancer cell lines. Format: cell-based. Particulars: for IC50: Homo sapiens, read-out: IC50 range over the panel of cancer cell lines. In a few lines: (§1)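 Jurkat, CEM and SEM cells were grown in RPMI-1640, and HeLa, MCF-7, HT-29 and LoVo in DMEM, each with 10% FBS and penicillin/streptomycin. Wells got 8 × 10^3 cells and were preincubated 18 h at 37 °C in 5% CO2. Test compound from a 10 mM DMSO stock was diluted in medium (final DMSO ≤0.25%) and applied for 72 h. Read-out was MTT. IC50 is the concentration giving 50% inhibition of proliferation, from dose–response curves of ≥3 independent experiments, mean ± SE.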

For experiment [2], the system named is PBMC not stimulated with PHA. Nature of the experiment: Cytotoxicity in resting PBMC. Format: cell-based, human. Particulars: resting PBMC vs lymphoblastic cell lines. Put shortly:
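PBMC from healthy donors were isolated on a Lymphoprep gradient, washed, and held overnight at 1.0 × 10^6 cells/mL in RPMI-1640 with 10% FBS. Non-adherent cells were resuspended at 5 × 10^5 cells/mL without PHA, given a range of test-compound concentrations for 72 h, and read by MTT. Values are mean ± SEM of three separate experiments.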

The test system of experiment [3] is microtubule network in HeLa cells. Description: Immunofluorescence analysis of microtubule network. Particulars: 2.5 or 5.0 μM, 24 h, anti-β-tubulin staining. Format: cell-based, human. In a few lines: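 Untreated HeLa cells served as the control. After 24 h exposure, cells were fixed in cold 4% formaldehyde for 15 min. Staining used mouse monoclonal anti-β-tubulin (1:1000), then an Alexa-conjugated secondary antibody (1:2000), with DAPI (1:10,000) counterstain for nuclei. Cells were imaged by confocal microscopy at 20×.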

Experiment [4] deals with HeLa cells. Description: Flow cytometric analysis of cell cycle distribution. The class given is cell-based, human. The following applies: 24 h; for effect on cell cycle progression: PI, concentration-dependent, reduction in S phase cells. Put shortly:
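HeLa cells in exponential growth (2.5 × 10^5) were treated with a range of test-compound concentrations. Cells were collected, fixed in ice-cold 70% ethanol, and lysed in buffer containing RNase A and 0.1% Triton X-100. They were stained with propidium iodide for flow-cytometric DNA content, and the DNA histograms were analysed to give the percentage of cells in each phase.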

Experiment [5] deals with HeLa cells. Description: Annexin-V/PI apoptosis assay. The class given is cell-based, human. The following applies: 24 h, further increased after 48 h.
In experiment [6] the test system is HeLa cells. Description: Cell viability with or without pan-caspase inhibitor z-VAD.fmk. Format: cell-based, human. The following applies: compound 2.5 μM, z-VAD.fmk 100 μM, 48 h. Put shortly: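 HeLa cells were exposed for 48 h to test compound with or without the pan-caspase inhibitor, and viability was recorded as a percentage. Data are means ± SEM of three independent experiments. Significance against compound-alone treatment was tested by Student's t-test. Final DMSO was ≤0.25%.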

For experiment [7], the system named is Bcl-2, Bax, Bak, Mcl-1 and Bid in HeLa cells. Nature of the experiment: Western blot of Bcl-2 family proteins. Format: cell-based, human. The following applies: for Mcl-1 expression: 2.5 μM, especially at 48 h; for Bid expression: evident after 24 h at the lowest concentration used. Put shortly: (§2)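 HeLa cultures were sampled at the indicated times and concentrations, washed twice in 0 °C PBS and lysed 30 min at 0 °C. Lysates were clarified at 15 000 × g (4 °C, 10 min) and protein was measured by BCA. Aliquots of 20 µg were run on 7.5–15% gradient SDS-PAGE and blotted to PVDF. Membranes were blocked at 4 °C, probed 2 h at room temperature with primary antibody, then 60 min with peroxidase-labelled secondary, and developed by ECL. Membranes were reprobed for β-actin as the loading control.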

For a further experiment, the system named is γH2A.X in HeLa cells. Nature of the experiment: Western blot of γH2A.X. The class given is cell-based, human. Particulars: 24 or 48 h treatment. In a few lines: as §2
For experiment [8], the system named is HeLa cells. Nature of the experiment: ROS production by flow cytometry. The class given is cell-based, human.
In experiment [9] the test system is HeLa cells. Description: Mitochondrial membrane potential. Format: cell-based, human. Particulars: JC-1, time course.
The test system of experiment [10] is HeLa cells. Nature of the experiment: Cell viability. The class given is cell-based, human. The following applies: 2.5 μM, 48 h; BHA 10 μM, TOC 100 μM, NAC 100 μM, GSH 1 mM, DTT 1 mM.
In experiment [11] the test system is HeLa cells. Description: Intracellular GSH content. Format: cell-based, human. Particulars: 24 h, concentration-dependent; counteracted by NAC 100 μM.
The next experiment deals with U-937 (lymphoma) cells. The following applies: read-out: IC50 U-937; ref [18],[19]; cited from earlier work.
For experiment [12], the system named is HeLa (cervical) cancer cells. Particulars: read-out: IC50 HeLa (literature); ref [18],[19]; cited from earlier work.
Experiment [13] has as its system murine leukemia L1210 cells. Particulars: read-out: IC50 L1210; ref [21]; cited from earlier work.
Another experiment deals with LoVo cells. Nature of the experiment: Cell growth inhibitory activity. The class given is cell-based, human. Particulars: additional meta-methoxy. Put shortly:
as §1

The subject of the next experiment is Jurkat cells. Description: Cell growth inhibitory activity. Format: cell-based, human. The following applies: additional meta-methoxy. In a few lines:
as §1

The text below walks through data of PMC4094378 (European journal of medicinal chemistry, 2014).

SMILES strings stand for the structures. “Also recorded” adds a separate entry of the source.

`C=C(Br)C(=O)Nc1cccc(/C=C/C(=O)Nc2ccc(F)c(F)c2)c1` [4e, 2-Bromo-N-(3-{(1E)-3-oxo-3-[(3,4-difluorophenyl)amino]prop-1-en-1-yl}phenyl)-acrylamide]: the “Concentration up to which tubulin assembly was not inhibited” value in the experiment on Bovine brain tubulin is above 20 µM. For the same compound, in experiment [1] (additional meta-fluorine, all cancer cell lines), the “fold increase of antiproliferative activity relative to 4c” value was 4–1300 fold.

With `C=C(Br)C(=O)Nc1cccc(/C=C/C(=O)Nc2ccccc2)c1` [4a, N-{3-[(1E)-3-anilino-3-oxoprop-1-en-1-yl]phenyl}-2-bromoacrylamide], the IC50 in [1] was 0.19 to 27.3 µM.

In the case of `C=C(Br)C(=O)Nc1cccc(/C=C/C(=O)Nc2cccc(F)c2)c1` [4d, 2-Bromo-N-(3-{(1E)-3-oxo-3-[(3-fluorophenyl)amino]prop-1-en-1-yl}phenyl)-acrylamide], the “fold enhancement of antiproliferative activity vs 4c” value in experiment [1] (fluorine moved para to meta, six of seven cell lines, exception CEM) was 4–15 fold.

Turning to `C=C(Br)C(=O)Nc1cccc(/C=C/C(=O)Nc2cccc3ccccc23)c1` [4b, 2-Bromo-N-(3-{(1E)-3-oxo-3-[(naphthalen-1-yl)amino]prop-1-en-1-yl}phenyl)-acrylamide], the half-inhibitory concentration (IC50) in [1] was 0.68 to 6.5 µM.

For `COc1cc(NC(=O)/C=C/c2cccc(N)c2)cc(OC)c1OC` [7o, (E)-3-(3-aminophenyl)-N-(3,4,5-trimethoxyphenyl)acryl-amide], in experiment [1], the IC50 fell in the range of 2.81 to 63.1 µM. The “fold less active than 4o” value in experiment [1] (across seven cell lines) was 30–700 fold.

For the compound `C=C(Br)C(=O)Nc1ccc(/C=C/C(=O)Nc2cc(OC)c(OC)c(OC)c2)cc1` [4r], the “fold lower toxicity in resting PBMC respect to Jurkat and CEM” value in experiment [2] is listed as 10–100 fold. The “Concentration up to which tubulin assembly was not inhibited” value in the experiment with Bovine brain tubulin was above 20 µM. In addition, the “effect on microtubule network” value in experiment [3] was “not substantially modified”. For the same compound, in the experiment with HeLa cells [4], the “concentration at which rise in G2/M cells occurs (as low as)” value came out at 2 µM and the “effect on cell cycle progression” value is on record as “significant G2/M arrest”. Moreover, the annexin-V positive cells result in the experiment with HeLa cells [5] was “accumulation of annexin-V positive cells”. In addition, the “cell viability with z-VAD.fmk” value with HeLa cells [6] is reported as “significantly increased cell viability”. In addition, in experiment [7], the “Bak and Bax expression” value is reported as “remained practically unchanged”; the Mcl-1 expression entry was “decreased”; the Bid expression entry was “nearly complete disappearance”. The Bcl-2 expression entry in [7] (24 and 48 h) is listed as “decreased”. In the experiment with γH2A.X in HeLa cells, the γH2A.X expression entry was “induced γH2A.X expression”. In the experiment on HeLa cells [8] (1–6 h, concentration-dependent), the “ROS production, H2DCFDA-positive cells” value is “early but modest increase”. In addition, the “ROS production, HE fluorescence (superoxide anion)” value in the experiment with HeLa cells [8] (data not shown) is on record as “did not detect any increase”. In addition, in the experiment with HeLa cells [9], the “mitochondrial depolarization, onset time” value is at least 12 h. Moreover, in the experiment with HeLa cells [10], the “cell viability in the presence of antioxidants” value was “only the thiol-containing scavengers (NAC, GSH and DTT) significantly increased cell viability”. Moreover, the “intracellular GSH content (CMFDA fluorescence)” value in the experiment with HeLa cells [11] is given as “substantially reduced CMFDA fluorescence”.

Consider `C=C(Br)C(=O)Nc1cccc(/C=C/C(=O)Nc2ccc(OC)cc2)c1` [4i, 2-Bromo-N-(3-{(1E)-3-oxo-3-[(4-methoxyphenyl)amino]prop-1-en-1-yl}phenyl)-acrylamide], for which, in the experiment on Bovine brain tubulin, the “Concentration up to which tubulin assembly was not inhibited” value was above 20 µM. The “fold increase in antiproliferative activity relative to 4a” value in [1] (para-methoxy) was 7–15 fold.

In the case of `COc1cccc(/C=C/C(=O)Nc2cc(OC)c(OC)c(OC)c2)c1` [1a], the IC50 in the experiment on U-937 (lymphoma) cells was 3 µM; in [12] it was 11.3 µM.

For `C=C(Br)C(=O)Nc1cccc(/C=C/C(=O)Nc2ccc(C)cc2)c1` [4g, 2-Bromo-N-(3-{(1E)-3-oxo-3-[(p-tolyl)amino]prop-1-en-1-yl}phenyl)-acrylamide], the “fold increase in potency vs 4f” value in [1] (chlorine replaced by methyl) is reported as 2–10 fold.

As for `C=C(Br)C(=O)O` [α-bromoacrylic acid], the IC50 in experiment [13] was above 120 µM.

In the case of `COc1cc(NC(=O)/C=C/c2cccc(OCc3ccccc3)c2)cc(OC)c1OC` [1b, reference compound], the 50% inhibitory concentration (IC50) in [1] is 2.2 to 21.7 µM; with U-937 (lymphoma) cells, 1.8 µM. Further, the “fold more potent than 1a” value in experiment [1] (across seven cell lines) is listed as 1.5- to 12 fold.

With `C=C(Br)C(=O)Nc1cccc(/C=C/C(=O)NCc2ccc(C)cc2)c1` [4h, 2-Bromo-N-(3-{(1E)-3-[(4-methylbenzyl)amino]-3-oxoprop-1-en-1-yl}phenyl)acrylamide], the “fold reduced activity compared with 4g” value in [1] (cell lines other than HeLa, LoVo and MCF-7) was in the range of 2 to 7 fold.

For `C=C(Br)C(=O)Nc1cccc(/C=C/C(=O)Nc2ccc(Cl)cc2)c1` [4f, 2-Bromo-N-(3-{(1E)-3-oxo-3-[(4-chlorophenyl)amino]prop-1-en-1-yl}phenyl)-acrylamide], the “fold increase of antiproliferative activity, fluorine to chlorine” value in [1] (vs 4c) was 2–30 fold.

As for `C=C(Br)C(=O)Nc1cccc(/C=C/C(=O)Nc2ccc(OC)c(OC)c2)c1` [4m, 2-Bromo-N-(3-{(1E)-3-oxo-3-[(3,4-dimethoxyphenyl)amino]prop-1-en-1-yl}phenyl)-acrylamide], the “fold increase in activity vs 4i, LoVo” value in the experiment with LoVo cells is reported as 3 fold. Further, the “fold increase in activity vs 4i, Jurkat” value in the experiment with Jurkat cells stood at 2 fold. The “Concentration up to which tubulin assembly was not inhibited” value in the experiment on Bovine brain tubulin is above 20 µM.

Turning to `C=C(Br)C(=O)Nc1cccc(/C=C/C(=O)Nc2cc(OC)c(OC)c(OC)c2)c1` [4o, 2-Bromo-N-(3-{(1E)-3-oxo-3-[(3,4,5-trimethoxyphenyl)amino]prop-1-en-1-yl}phenyl)-acrylamide], the “Concentration up to which tubulin assembly was not inhibited” value with Bovine brain tubulin is above 20 µM. In experiment [1], the concentration for half-maximal inhibition (IC50) was 0.018 to 2.3 µM.

On to `C=C(Br)C(=O)Nc1cccc(/C=C/C(=O)Nc2ccc(N3CCOCC3)cc2)c1` [4p, 2-Bromo-N-(3-{(1E)-3-oxo-3-[(4-morpholinophenyl)amino]prop-1-en-1-yl}phenyl)-acrylamide], for which the “fold lower toxicity in resting PBMC respect to Jurkat and CEM” value in experiment [2] was 10–100 fold. Further, the “Concentration up to which tubulin assembly was not inhibited” value with Bovine brain tubulin was above 20 µM. In addition, the “fold enhancement of antiproliferative activity relative to 4a” value in [1] (morpholin-4-yl, six of seven cell lines, exception CEM) is reported as 8–100 fold. The “effect on microtubule network” value in experiment [3] is listed as “not substantially modified”. Further, the “effect on cell cycle progression” value with HeLa cells [4] is on record as “significant G2/M arrest”. Moreover, the annexin-V positive cells entry with HeLa cells [5] is “accumulation of annexin-V positive cells”. In addition, the “cell viability with z-VAD.fmk” value with HeLa cells [6] was “significantly increased cell viability”. In [7], the “Bak and Bax expression” value is listed as “remained practically unchanged”; the Mcl-1 expression entry was “decreased”; the Bid expression entry is recorded as “nearly complete disappearance”. Besides, the γH2A.X expression entry in the experiment on γH2A.X in HeLa cells is on record as “induced this effect only after 48 h”. Also, the “cell viability in the presence of antioxidants” value in the experiment with HeLa cells [10] is “only the thiol-containing scavengers (NAC, GSH and DTT) significantly increased cell viability”. Further, in the experiment on HeLa cells [11], the “intracellular GSH content (CMFDA fluorescence)” value is reported as “remarkable decrease; also recorded: substantially reduced CMFDA fluorescence”.
